From ChEMBL document CHEMBL3526065, “Metabolism of [6]-shogaol in mice and in cancer cells” (Drug Metab Dispos, 2012) come the findings set out here.

pIC50: −log10 of the molar value.

As a reminder, the pIC50 is the IC50 on a negative log10 scale, so that one unit is a factor of ten.

A short description of data set [1]: Antioxidant activity assessed as DPPH radical scavenging activity. Format: physicochemical. (In general: DPPH is a stable violet radical that fades when it is reduced.)
Data set [2] deals with HCT-116. The data set is described as follows: Induction of apoptosis in human HCT116 cells assessed as apoptotic cells at 40 uM after 24 hrs by TUNEL assay. Format: functional. In short, it runs like this: (§1)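 HCT-116 or H-1299 cells seeded at 1.0 × 10⁵/well, after 24 h exposed for 24 h to compound (10–80 μM) or DMSO control. Cells were proteinase K-pretreated, formaldehyde-fixed, and slide-mounted for peroxidase TUNEL staining. Ten fields per slide counted at 400×; brown-nucleus cells given as percentage of total cells; mean ± S.E., n = 10.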

Data set [3] concerns NCI-H1299. Nature of the data set: Induction of apoptosis in human H1299 cells assessed as apoptotic cells at 40 uM after 24 hrs by TUNEL assay. Format: functional. A digest of the protocol:
as §1

The nature of data set [4]: Drug level in human HCT116 cells treated with 10 uM [6]-shogaol after 24 hrs by HPLC-ECD analysis. It is filed as ADME, cell-based. The conditions noted are these: hct-116, 24 h. In short, it runs like this: (§2)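 Cells (1.0 × 10⁶) attached 24 h in six-well plates, then exposed to 10 μM final in McCoy's 5A with 10% FBS. Extracted with equal volume acetonitrile, diluted 5-fold, analysed by HPLC with electrochemical detection.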

Data set [5] relates to HT-29. The data set is described as follows: Drug level in human HT-29 cells treated with 10 uM [6]-shogaol by HPLC-ECD analysis. It is filed as ADME, cell-based. In short, it runs like this:
as §2

Data set [6] is described as follows: Drug level in C57BL/6J mouse feces treated with [6]-shogaol at 200 mg/kg, po by HPLC-ECD analysis relative to control. It is filed as ADME, organism-based. More on the design: dose 200 mg/kg, route oral. Conditions: in vivo. In short, it runs like this: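 Female C57BL/6J mice gavaged once with 200 mg/kg in corn oil, or corn oil alone (n = 5 each). 24-h feces collected in metabolic cages. Feces extracted by sonication 90 min in MeOH/H2O (50/50) + 0.1% acetic acid, centrifuged, diluted fivefold. Analysed by HPLC with electrochemical array detection (Gemini C18, phosphate/acetonitrile/THF gradient), compared against vehicle controls.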

A short description of data set [7]: Cytotoxicity against human H1299 cells assessed as growth inhibition after 24 hrs by MTT assay. It is filed as functional, cell-based. Conditions: NCI-H1299, 24 h. A digest of the protocol:
(§3)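 Cells seeded at 3000/well, attached 24 h at 37°C, then exposed to test agents (0–80 μM, 0.1% DMSO final) for 24 h in McCoy's 5A with 10% FBS. Medium replaced with 2.41 mM MTT for 3 h at 37°C; formazan dissolved in DMSO, absorbance 550 nm. Viability as percentage of DMSO control; mean ± S.D., n = 6.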
For orientation: Tetrazolium dyes change colour on reduction, which living cells bring about.

In data set [8] the test system is NCI-H1299. Nature of the data set: Induction of apoptosis in human H1299 cells assessed as apoptotic cells at 80 uM after 24 hrs by TUNEL assay. Format: functional. A digest of the protocol:
as §1

The nature of data set [9]: Cytotoxicity against human HCT116 cells assessed as growth inhibition after 24 hrs by MTT assay. Format: functional, cell-based. Conditions: HCT-116, 24 h. A digest of the protocol:
as §3

A short description of data set [10]: Drug level in human H1299 cells treated with 10 uM [6]-shogaol after 24 hrs by HPLC-ECD analysis. It is filed as ADME, cell-based. The conditions noted are these: nci-h1299, 24 h. In short, it runs like this:
as §2

Data set [11] relates to HCT-116. Nature of the data set: Induction of apoptosis in human HCT116 cells assessed as apoptotic cells at 80 uM after 24 hrs by TUNEL assay. It is filed as functional. In short, it runs like this:
as §1

With `CCCCCCC[C@H](O)CC(=O)CCc1ccc(O)c(OC)c1`, in [1], the pIC50 is 4.70.
On to `CCCCCCCC(=O)CCc1ccc(O)c(OC)c1`, for which the Activity in data set [2] is reported as 12.9%; in data set [3] it was 8.3%; in [8] it was 19.4%; in data set [11], 21.1%. In addition, the Drug metabolism entry in data set [4], in data set [5] and in [10] was “metabolite_detected” in each case. In [6], the Drug excretion entry is “metabolite_detected”. Also, the negative logarithm of the IC50 (pIC50) was 4.18 in data set [7] and 4.08 in data set [9].
For `CCCCCC(CC(=O)CCc1ccc(O)c(OC)c1)SCC(NC(C)=O)C(=O)O` (stereo not drawn), the Drug excretion result in data set [6] was “metabolite_detected”.
With `CCCCC/C=C/C(O)CCc1ccc(O)c(OC)c1` (stereo not drawn), in [4], the Drug metabolism result is given as “metabolite_detected”. The Drug excretion entry in [6] was “metabolite_detected”.
Take `CCCCCC(CC(=O)CCc1ccc(O)c(OC)c1)OC` (stereo not drawn): in data set [6], the Drug excretion entry is “metabolite_detected”.
Still for that read-out and setting: for `CCCCCC(CC(O)CCc1ccc(O)c(OC)c1)SCC(N)C(=O)NCC(=O)O` (stereo not drawn) the value was “metabolite_detected”; for `CCCCCC(CC(O)CCc1ccc(O)c(OC)c1)SCC(NC(C)=O)C(=O)O` (stereo not drawn), “metabolite_detected”; for `CCCCCC(CC(O)CCc1ccc(O)c(OC)c1)SCC(N)C(=O)O` (stereo not drawn), “metabolite_detected”.
